From the array DNA melting data of Ke et al. (doi:10.1101/2024.01.08.574731)

How the values were obtained:
[1] = folding enthalpy; higher = less favourable; fluorescence melt of hairpins on a sequencing array, two-state fit; conditions: sodium 0.088 M
Procedure, shortened: (§1)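 On a sequenced MiSeq flow cell, library hairpins with annealed Cy3 and quencher oligos were imaged for Cy3 fluorescence in 2.5 °C steps up to 60 °C, in 50 mM Na-HEPES pH 8.0, 25 mM NaCl. Normalisation used pre-quench Cy3 and control constructs. Bootstrapped two-state fits gave melting temperature and folding enthalpy, combined by inverse variance across four replicates and with fitted temperatures raised by 9.35 °C to match UV melts.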

[2] = melting temperature; fluorescence melt of hairpins on a sequencing array, two-state fit, raised by 9.35 °C to match UV melts; conditions: sodium 0.088 M
Procedure, shortened: as §1

Sequence | folding enthalpy [1] [kcal/mol] | Tm [2] [°C]
GCCCGGCGAAAGCAGCGC ((.(.((....)).).)) | -16.4 | 46.5
GCCCGGCGAAAGCCATGC ((..(((....)))..)) | -8.55 | 28.8
GCCCGGCGAAAGCCTAGC ((..(((....)))..)) | -13.8 | 27.2
GCCCGGCGAAAGCGAGGC (((..((....))..))) | -16.6 | 58.9
GCCCGGCGAAAGCTGAGC ((.(.((....)).).)) | -18.3 | 48.7
GCCCGGGGAAACCCAGGC (((.(((....))).))) | -32.6 | 52.8
GCCCGTCGAAAGACCGGC (((.(((....))).))) | -38.4 | 52.6
GCCCGTCGAAAGACTGGC (((.(((....))).))) | -48.7 | 55.4
GCCCGTGGAAACACGAGC ((.((((....)))).)) | -24 | 50.8
GCCCTACCGAAAGGTGGC (((..(((....)))))) | -20.8 | 49
GCCCTAGGAAACCAAGGC (((.(.(....).).))) | -12 | 28.2
GCCCTCGAAAGAGAGGC ((((((....))).))) | -31.1 | 58.2
GCCCTCGAAAGAGCGGGC ((((((....)))..))) | -29.2 | 50.1
GCCCTCGAAAGAGGCGGC ((((((....)))..))) | -19.1 | 56
GCCCTCGAAAGAGGGGGC ((((((....)))..))) | -15.1 | 68.4
GCCCTCGAAAGAGTGGC ((((((....))).))) | -31.9 | 58.5
GCCCTGCGAAAGCACTGC ((..(((....)))..)) | -6.98 | 24.6
GCCCTGCGAAAGCAGGC (((.(((....)))))) | -8.08 | 65.1
GCCCTGCGAAAGCCGAGC ((.(.((....)).).)) | -11 | 34.5

Sequence | folding enthalpy [1] [kcal/mol] | Tm [2] [°C]
GCCCTGCGAAAGCCGTGC ((.(.((....)).).)) | -11.6 | 31.7
GCCCTGCGAAAGCCTGGC (((..((....))..))) | -16.2 | 45.5
GCCCTGCGAAAGCGGCGC ((.(.((....)).).)) | -15 | 62
GCCCTGCGAAAGCTTGGC (((..((....))..))) | -23 | 50.6
GCCCTGGGAAACCAGAGC ((.((((....)))).)) | -28.7 | 45.5
GCCCTGGGAAACTAGGGC (((((.(....).))))) | -44.5 | 55.3
GCCCTTGCGAAAGCAGGC (((..(((....)))))) | -14.7 | 43.8
GCCCTTGGAAACAAAGGC (((.(((....))).))) | -28.2 | 35.3
GCCCTTTCGAAAGAAGGC (((..(((....)))))) | -33.3 | 37.6
GCCGAACGAAAGTTTGGC (((.(((....))).))) | -35.2 | 66
GCCGACCGAAAGGTGGGC (((.(((....))).))) | -34.4 | 67.4
GCCGACGAAAGTCCGGGC ((((((....)))..))) | -24.4 | 53
GCCGACGAAAGTCGAGGC ((((((....)))..))) | -16.5 | 59.5
GCCGACGAAAGTCTCGGC ((((((....)))..))) | -37.1 | 52
GCCGACGGAAACACCGGC ((((..(....)..)))) | -20.4 | 43.9
GCCGAGCCGAAAGGCGGC (((..(((....)))))) | -12.7 | 68.7
GCCGAGCGAAAGCATGGC (((..((....))..))) | -28.1 | 64
GCCGAGCGAAAGCCAGGC (((..((....))..))) | -24 | 62.7
